Assay: Toxicity liver stage against HepG2, at 10uM
Format: cell-based
Set-up: test concentration 10 uM, cell line HepG2-A16-CD81EGFP
Details: human, HepG2-A16-CD81EGFP cells; read-out: INHIBITION
Summary of the method: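 Uninfected HepG2-A16-CD81EGFP cells, 3 × 10^3 per well, 1536-well, plated on prespotted compound at 10 μM final, parasite-free screening media added to match infected plates; puromycin 10 μM positive, DMSO 0.5% negative; run in parallel with 48 h PbLuc assay at 37 °C, 5% CO2; viability by CellTiter-Glo luminescence, normalized to controls.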

| SMILES | cytotoxicity at 10 µM [%] |
| --- | --- |
| O=C(NC[C@H]1OC[C@@H](NC2COC2)[C@@H]1O)c1cccs1 | 0.0331 |
| CC(C)N1C[C@@H](F)[C@@H](OCc2nc3ncccc3[nH]2)C1 | 5.47 |
| CN1C(=O)C2(CC(=O)Nc3[nH]ncc32)c2cc(F)ccc21 (configuration not stated) | 0.488 |
| Cc1nc(NC(=O)CN2C(=O)c3ccccc3NC2C(C)C)sc1C (configuration not stated) | 0.585 |
| C[C@@H](O)CNc1c(NCc2ccco2)c(=O)c1=O | -7.58 |
| Cn1ccc2c(C(=O)NC3CN4CCC3CC4)cccc21 (configuration not stated) | -46.8 |
| O=C1CSC(c2ccccc2)c2c(n(C3CCOCC3)[nH]c2=O)N1 (configuration not stated) | -4.69 |
| Nc1nc2c(c(NC(=O)Nc3ccccc3)n1)CCCC2 | -9.74 |
| NC(=O)Cc1csc(NC(=O)C2CSCCC(=O)N2)n1 (configuration not stated) | 0.722 |
| O=C(NC1CCC1)c1n[nH]c2c1CNCC2 | 1.67 |
| Cc1ccnc(OC[C@]23COC[C@H]2CN(C(=O)c2cnccn2)C3)n1 | -7.1 |
| O=C(N1CCCC1)N1Cc2nccn2CC(Cn2ncccc2=O)C1 (configuration not stated) | 3.39 |
| Cc1occc1C(=O)N1C[C@@H](C(=O)NCc2ccco2)C[C@H]2OCC[C@H]21 | 1.08 |
| O=C(O)c1nc(SCc2ccccc2)ncc1Br | 0.231 |
| CCOc1cc(=O)n2c(c1C(=O)OCc1ccc(C)cc1)CCCC2 | 3.11 |
| COC(=O)c1cc2c(OC)c(OC)c(OC)cc2[nH]1 | -0.555 |
| O=C(c1cc2c(s1)CCC2)N1CCC(c2ccncc2)CC1 | 39.7 |
| CNc1ccc(CC2CCCN(C(=O)c3cnccn3)C2)nn1 (configuration not stated) | -9.27 |
| CNc1ncccc1CN1CCCCC1c1ccnc(N)n1 (configuration not stated) | -12.3 |
| Cc1ncccc1Oc1nccnc1C1CCN(S(C)(=O)=O)CC1 | -7.88 |
| CC(C)N(C)CCCNC(=O)c1cnn(C(C)(C)C)c1C(F)(F)F | 7.25 |
| Cn1nc(C(C)(C)C)cc1NC(=O)CSc1nnc[nH]1 | 0.353 |

| SMILES | cytotoxicity at 10 µM [%] |
| --- | --- |
| CC1CN(C)CCN1C(=O)Cc1cc(Cl)c2c(c1)OCCO2 (configuration not stated) | -3.47 |
| CN(C)CCOc1ccc(N(C)S(=O)(=O)c2cnn(C)c2)cc1 | -13.3 |
| CCNc1cc2c(nn1)CCN(C(=O)c1cc3c(s1)CCOC3)C2 | -8.51 |
| Cc1cnn(C2CN(CC(O)COCc3ccc4c(c3)OCO4)C2)c1 (configuration not stated) | -5.41 |
| CCN(C)S(=O)(=O)N1CCCC1CC(=O)c1cccs1 (configuration not stated) | -29 |
| C=C(C)CN1CCC(NC(=O)Nc2cc(C(N)=O)ccc2OC)CC1 | 10.8 |
| COCCCC(=O)NC1(c2cccc(Br)c2)CC1 | 2.11 |
| COc1cccc(OCC(=O)NS(=O)(=O)c2cc(F)ccc2F)c1 | 7.53 |
| CC(C)c1nnc(NC(=O)NC2CCOc3ccccc32)s1 (configuration not stated) | 18.1 |
| CC(c1cccc(O)c1)N(C)S(=O)(=O)c1cccnc1 (configuration not stated) | 9.46 |
| O=C(c1ncoc1C1CCCO1)N1CC2(CCCC2)c2ccccc21 (configuration not stated) | 3.13 |
| COC(=O)NCC(=O)NCC1(c2c(F)cccc2F)CCCC1 | -3.56 |
| CCCn1nnnc1COc1ccc(C(=O)OC)cc1 | -5.58 |
| c1cnnc(NCC2CN(CCn3cncn3)CCO2)c1 (configuration not stated) | -3.16 |
| CC(C)COC(C)C(=O)NCc1ccccc1Cn1ccnc1 (configuration not stated) | 4.9 |
| O=C(NCCNCC1CNc2ccnn2C1)c1ccc(F)cc1 (configuration not stated) | -8.75 |
| CCc1ccc(CN2CCC3(CC(C(=O)NCC(C)C)=NO3)C2)o1 (configuration not stated) | 6.46 |
| O=c1ccc2c([nH]1)CCC(NS(=O)(=O)C1CC1)C2 (configuration not stated) | 3.66 |
| Cc1cc(C(=O)N2CCn3cc(CN4CCN(C)CC4)nc3C2)no1 | -74.7 |
| CN1CCN(Cc2cnc3n2CCN(C(=O)c2ccnnc2)C3)CC1 | -81.1 |
| CCn1cc2c(n1)C(COC)CN(C(=O)c1ccccn1)C2 (configuration not stated) | 2.61 |
| COc1cccc(OC)c1-c1ccnc2cc(CC(=O)N(C)C)nn12 | -8.86 |

| SMILES | cytotoxicity at 10 µM [%] |
| --- | --- |
| CCc1nn(C)c(Cl)c1CN(CCOC)Cc1cnn(C)c1 | -6.5 |
| Cn1c(Cn2ccnc2)nnc1C1CCCN(Cc2ccncc2)C1 (configuration not stated) | 12.1 |
| Cc1cc(Cl)ccc1C(=O)N[C@H]1CN(S(C)(=O)=O)C[C@@H]1C1CC1 | 8.9 |
| O=C(CSCC1CC1)N1CCCC2(CCC(=O)N(CC3CC3)C2)C1 (configuration not stated) | 3.8 |
| OCC1CCCN(c2ncnc3c2Cc2ccccc2OC3)C1 (configuration not stated) | 1.44 |
| COc1ccc(CCC(=O)N2CCNCC2C(=O)N2CCCC2)cc1 (configuration not stated) | 1.18 |
| O=C1CN(Cc2cn(CC3CCN(C4CCSCC4)CC3)nn2)CCN1 | -48.2 |
| CC(C)=CCN1CCN(C(=O)c2snnc2C)[C@H]2CS(=O)(=O)C[C@H]21 | -0.987 |
| COC1CCN(S(=O)(=O)N2CCC3(CCCNC3=O)C2)CC1 (configuration not stated) | 1.1 |
| COc1ccc(-c2cccc(-c3ccn(CCCN(C)C)n3)c2)nn1 | -1.01 |
| Cc1cc(CN(C)CC2(O)CCCN(CCC3CCCCC3)C2=O)no1 (configuration not stated) | -14.4 |
| CCc1ccc(CN(C)C(=O)C2CC(=O)N(c3cccc(O)c3)C2)nc1 (configuration not stated) | -3.57 |
| CCCc1nccn1-c1ccncc1 | 17.3 |
| O=C(O)[C@@H]1CN(Cc2ccc3nsnc3c2)C[C@H]1c1cccnc1 | 4.46 |
| O=C(C1CC1)N1C[C@H]2CNC[C@@]2(C(=O)NCCCc2ccccc2)C1 | -0.371 |
| CN(C)C[C@H]1CC[C@@H](Cc2ccc3c(cnn3C)c2)O1 | -1.07 |
| CCn1cc(S(=O)(=O)NC2CCCN(CC3CCCCC3)C2)cn1 (configuration not stated) | -7.25 |
| CCc1cn[nH]c1C1CCCN(C(=O)c2cc(C(C)C)on2)C1 (configuration not stated) | -8.6 |
| COC(=O)c1ccn(CC(=O)Nc2nn(CC3CC3)c3ccccc23)n1 | 4.95 |
| Cc1nc2c(c(N3CCN(c4ncccc4C(N)=O)CC3)n1)CCNC2 | -4.69 |
| CN1CC=C(CCN(C)C(=O)CCc2ccccc2)CC1 | -5.84 |
| CN1CC2(CCN(C(=O)c3ccc4c(=O)n(C)cnc4c3)CC2)CC1=O | 5.58 |

| SMILES | cytotoxicity at 10 µM [%] |
| --- | --- |
| Cc1ccccc1-c1noc(-c2ccc(NCC3COCCO3)nc2)n1 (configuration not stated) | 3.41 |
| CCCc1cncnc1N1CCCC2(CCC(=O)N(C3CCCC3)C2)C1 (configuration not stated) | 0.887 |
| O[C@@]1(CN2CCN(Cc3ccncc3)CC2)CCCN2CCCC[C@@H]21 | 8.91 |
| CCN(CC1CCOCC1)C(=O)CCNC(=O)c1ccccc1F | -43.1 |
| Cc1nn(CCO)cc1CN1CCC(C(C)N2CCCC2)CC1 (configuration not stated) | -1.04 |
| Cc1cc(Cl)ccc1C(=O)N1C[C@H](C2CC2)[C@@H](N)C1 | -46.6 |
| CC(Cn1cncn1)NCc1n[nH]c2c1CCCCC2 (configuration not stated) | -4.39 |
| Cc1nccn1Cc1nnc(C2CCCN(Cc3ccncc3)C2)n1C (configuration not stated) | -1.63 |
| CCc1nccn1C1CCCN(C(=O)CCOCC(F)(F)F)C1 (configuration not stated) | -9.39 |
| COc1cc(CNC(=O)c2c(C)noc2C)ccn1 | -8.83 |
| CC(C)c1ccc(OCCC(=O)N2CCC(C(N)=O)CC2)cc1 | -11.5 |
| CCc1nc2n(n1)CC(NCc1ccnc(-c3ccccc3)n1)CC2 (configuration not stated) | -8.3 |
| O=C(NCCN1CCOCC1)NCC(O)c1cccc(F)c1 (configuration not stated) | -9.24 |
| O=C(NCCn1ccnc1)N1CCN(c2nccs2)CC1 | -3.68 |
| CCOc1ncccc1C(=O)N1CCCC1c1c(C)nn(C)c1OC (configuration not stated) | -13 |
| CCCC(=O)N(CCCN1CCOCC1)c1nc2c(F)cccc2s1 | -10.7 |
| CN(C)c1ncc(CN2CCC(O)(c3ccccc3F)CC2)cn1 | 2.4 |
| CCCSc1ncc(CN(C)CCN2CCCCC2)cn1 | -1.39 |
| Cc1cc(C(=O)N2CCO[C@H]3[C@H](Oc4ccccn4)CC[C@@H]32)c(C)[nH]1 | -107 |
| Cn1ccnc1C(=O)N1CCC2(CC1)CC(Oc1cccnc1)CO2 (configuration not stated) | 3.04 |
| Cc1nc(CN2CCN(C)C(=O)C23CCN(C(C)C)CC3)cs1 | 2.33 |
| CC1CCN(C(=O)C2(Cc3cc(C4CCOC4)no3)CCNCC2)CC1 (configuration not stated) | -3.04 |

| SMILES | cytotoxicity at 10 µM [%] |
| --- | --- |
| CCN(CC)S(=O)(=O)N1CCc2nc(C3CCNCC3)ncc2C1 | -5.66 |
| O=C(NCC1CCOCC1)[C@H]1C[C@@H]2CCN(Cc3ccccc3)C[C@H]2O1 | 1.03 |
| Cc1cccc(N2CCOCC3(C2)CN(c2ccoc2)C(=O)CO3)n1 (configuration not stated) | 4.39 |
| Cc1ccc(N2C[C@H]3CCN(Cc4ccncc4)C[C@H]3C2)nn1 | -111 |
| CNC(=O)CN1C(=O)CCC12CCCN(Cc1cccc(F)c1)C2 (configuration not stated) | -5.51 |
| c1ccc(CN2CCC3(CC2)CCN(Cc2cccnc2)C3)nc1 | -78.6 |
| O=C1[C@H]2CN(Cc3nccs3)C[C@H]2CN1c1ccsc1 | 3.06 |
| Cc1ncsc1CN1C[C@@H]2COC[C@]2(C(=O)NC2CC(F)(F)C2)C1 | -103 |
| COc1cc(N2C[C@H]3CCC[C@@H](CN(C)C)[C@H]3C2)ncn1 | -78.3 |
| CNC(=O)c1cc2c(nc1NCC1CC1)CCN(c1ccncn1)CC2 | 3.17 |
| O=C(C1CCC1)N1CC[C@H](O)[C@@H]1Cc1cccnc1 | -105 |
| c1ccc(O[C@@H]2CO[C@@]3(CCCN(CC4CCOCC4)C3)C2)nc1 | -82.6 |
| O=C1CO[C@@H]2CN(Cc3nccs3)C[C@H]2N1Cc1ccncc1 | -66.6 |
| Cn1cccc1C(=O)N1CC2(CCN(C(=O)c3cccnc3)C2)C1 | -98.4 |
| O=C(NC1CCCC1)[C@@H]1CN(Cc2nccs2)C[C@H]2OCC[C@H]21 | 4.91 |
| CCOCCN1C[C@@H]2CCCO[C@@H]2[C@H](NC(=O)c2cnoc2C)C1 | -119 |
| COc1ccc(CN2C[C@@H]3OCCN(c4ncccn4)[C@@H]3C2)cc1 | 4.71 |
| FC(F)(F)CCc1ccnc(NC2CCC(n3cnnc3)CC2)n1 (configuration not stated) | -6.71 |
| COc1ccnc(N2C[C@H]3CC[C@@H](C2)N(CC2CCC2)C3=O)n1 | -0.054 |

— ChEMBL document CHEMBL4513216, “Probing the Open Global Health Chemical Diversity Library for Multistage-Active Starting Points for Next-Generation Antimalarials” (ACS Infect Dis, 2020)
